These results are taken from ChEMBL document CHEMBL3351961, “In vitro antitumor activity evaluation of some 1,2,4-triazine derivatives bearing piperazine amide moiety against breast cancer cells” (Bioorg Med Chem, 2014).

Test [1] concerns MCF7. The test can be described thus: Inhibition of DNA synthesis in human MCF7 cells at 2 times cytotoxic IC50 level after 24 hrs by 5-bromo-20-deoxy-uridine incorporation method. Type of test: functional. Summed up:
(§1)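 BrdU ELISA on MCF-7 seeded at 2 × 10^4 cells/well. Compounds given at IC50/2, IC50 and 2 × IC50 (from the XTT assay) for 24 h or 48 h. BrdU added for 2 h at 37 °C, then anti-BrdU-POD for 90 min, three PBS washes and colorimetric substrate. Untreated control absorbance set as 0% inhibition. Means of two independent experiments ± SD of four wells; cisplatin positive control.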

For test [2], the system named is MCF7. The test can be described thus: Induction of apoptosis in human MCF7 cells assessed as viable cells level at cytotoxic IC50 level after 24 hrs by Annexin V/PI dual staining based flow cytometry (reference value: 94.36 %). The class given is functional.
Test [3] relates to MCF7. The test can be described thus: Inhibition of DNA synthesis in human MCF7 cells at 30.63 ug/ml after 48 hrs by 5-bromo-20-deoxy-uridine incorporation method. The class given is functional. The following applies: MCF7, 48 h. A digest of the protocol:
(§2)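 MCF-7 seeded at 2 × 10^4 cells/well and exposed to compound for 48 h at the stated concentration. BrdU added for 2 h at 37 °C, then anti-BrdU-POD for 90 min, PBS washes and colorimetric substrate. Inhibition taken relative to untreated control absorbance (set as 0%). Means of two independent experiments ± SD of four wells.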

The test system of test [4] is MCF7. The test can be described thus: Inhibition of DNA synthesis in human MCF7 cells at 0.5 times cytotoxic IC50 level after 24 hrs by 5-bromo-20-deoxy-uridine incorporation method. Type of test: functional. Summed up: as §1
The subject of test [5] is MCF7. Nature of the test: Inhibition of DNA synthesis in human MCF7 cells at cytotoxic IC50 level after 24 hrs by 5-bromo-20-deoxy-uridine incorporation method. The class given is functional. A digest of the protocol:
as §1

In test [6] the test system is MCF7. The test can be described thus: Induction of apoptosis in human MCF7 cells assessed as early apoptotic cells level at cytotoxic IC50 level after 24 hrs by Annexin V/PI dual staining based flow cytometry (reference value: 0.46%). The class given is functional.
Test [7] can be described thus: Cytotoxicity against mouse NIH/3T3 cells after 24 hrs by MTT assay. The class given is cell-based. Conditions: NIH3T3, 24 h, in the assay text read “XTT assay” for “MTT assay”. A digest of the protocol: (§3)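 Cells grown in RPMI with fetal calf serum, penicillin/streptomycin, 37 °C, 5% CO2. Seeded 2 × 10^4 cells/well, then 24 h. Medium replaced with compound at 3.9–500 µg/ml (DMSO stocks diluted in medium, final DMSO under 0.1%). XTT read-out of mitochondrial activity: 3 h at 37 °C, OD 480 nm (reference 680 nm). IC50 by non-linear regression; duplicate experiments; cisplatin positive control.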
A general note: Tetrazolium dyes change colour on reduction, which living cells bring about.

Test [8] concerns MCF7. Nature of the test: Cytotoxicity against human MCF7 cells after 24 hrs by MTT assay. Type of test: functional, cell-based. The following applies: MCF7, 24 h, in the assay text read “XTT assay” for “MTT assay”. Summed up:
as §3

The subject of test [9] is MCF7. The test can be described thus: Induction of apoptosis in human MCF7 cells assessed as late apoptotic cells level at cytotoxic IC50 level after 24 hrs by Annexin V/PI dual staining based flow cytometry (reference value: 1.52 %). The class given is functional. In general terms: Flow cytometry measures light scatter and fluorescence of single cells or particles in a stream.

For test [10], the system named is MCF7. The test can be described thus: Inhibition of DNA synthesis in human MCF7 cells at 15.32 ug/ml after 48 hrs by 5-bromo-20-deoxy-uridine incorporation method. The class given is functional. Conditions: MCF7, 48 h. A digest of the protocol: as §2
Test [11] deals with MCF7. The test can be described thus: Inhibition of DNA synthesis in human MCF7 cells at 61.26 ug/ml after 48 hrs by 5-bromo-20-deoxy-uridine incorporation method. The class given is functional. The following applies: MCF7, 48 h. Summed up:
as §2

Test [12] relates to MCF7. Nature of the test: Induction of apoptosis in human MCF7 cells assessed as necrotic cells level at cytotoxic IC50 level after 24 hrs by Annexin V/PI dual staining based flow cytometry (reference value: 3.66 %). Type of test: functional.

For the compound `COc1ccc(N2CCN(CC(=O)N3CCN(c4nnc(-c5ccc(C)cc5)c(-c5ccc(C)cc5)n4)CC3)CC2)cc1`, the “inhibition (INH)” value is listed as 88.52% in the test on MCF7 [1], 56.94% with MCF7 [4] and 77.82% in the test on MCF7 [5]. Also, the Activity with MCF7 [2] amounted to 66.5%; in the test on MCF7 [6], 0.6%; in the test on MCF7 [9] it was 6.2%; with MCF7 [12], 26.7%. Moreover, the inhibition (in general, the percentage by which the read-out fell short of the control) at 30.63 µg/mL with MCF7 [3] was 86%. The IC50 – broadly, the point on the concentration scale where inhibition reaches its midpoint – in test [7] worked out at 116 µM; in the test with MCF7 [8] it was 53 µM. This compound returned an inhibition at 15.32 µg/mL in the test with MCF7 [10] of 76.7%. The compound further showed an inhibition at 61.26 µg/mL in the test on MCF7 [11] of 88.9%.
